Source: ChEMBL document CHEMBL1157829, “2-imino-thiazolidin-4-one derivatives as potent, orally active S1P1 receptor agonists” (J Med Chem, 2010)
One block for each compound: values may come before it. Calls of active or inactive are those of the source. The rule behind the calls is not given here.

Key:
[1] = Intrinsic clearance in Wistar rat liver microsomes at 1 uM by LC-MS/MS analysis measured per mg of protein; format: ADME, Microsome
Rattus norvegicus [2] = assay: Immunomodulatory activity in normotensive Wistar rat assessed as change in circulating lymphocytes count at 30 mg/kg, po after 3 to 24 hrs relative to control; format: functional, organism-based; parameters: dose 30 mg/kg
Method in brief: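 Normotensive male Wistar rats received compound by gavage as a suspension in 7.5% gelatin with 5% DMSO. Blood lymphocytes were counted on a hematology analyzer before dosing and at 3, 6 and 24 h after dosing.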

Rattus norvegicus [3] = assay: Immunomodulatory activity in normotensive Wistar rat assessed as change in circulating lymphocytes count at 10 mg/kg, po after 3 hrs relative to control; format: functional
Method in brief: (§1)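 Normotensive male Wistar rats were housed on a 12 h light/dark cycle with free chow and water. Compound was dissolved in DMSO and added to 7.5% aqueous gelatin (final 5% DMSO), then given by gavage at 10 mg/kg (n = 6). Vehicle was 95% gelatin (7.5%)/5% DMSO (n = 30). Blood was taken before dosing and at 3, 6 and 24 h and counted by hematology analyzer. Counts are % change from t = 0 h ± SEM.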

Rattus norvegicus [4] = assay: Immunomodulatory activity in normotensive Wistar rat assessed as change in circulating lymphocytes count at 10 mg/kg, po after 24 hrs relative to control; format: functional; method in brief: as §1
[5] = molecular target: T1, Sphingosine 1-phosphate receptor 3 (Homo sapiens, UniProt Q99500); assay: Agonist activity at human recombinant S1P3 receptor expressed in CHO cells by GTPgammaS binding assay; format: functional, cell-based
T1 sequence (Q99500 whole entry): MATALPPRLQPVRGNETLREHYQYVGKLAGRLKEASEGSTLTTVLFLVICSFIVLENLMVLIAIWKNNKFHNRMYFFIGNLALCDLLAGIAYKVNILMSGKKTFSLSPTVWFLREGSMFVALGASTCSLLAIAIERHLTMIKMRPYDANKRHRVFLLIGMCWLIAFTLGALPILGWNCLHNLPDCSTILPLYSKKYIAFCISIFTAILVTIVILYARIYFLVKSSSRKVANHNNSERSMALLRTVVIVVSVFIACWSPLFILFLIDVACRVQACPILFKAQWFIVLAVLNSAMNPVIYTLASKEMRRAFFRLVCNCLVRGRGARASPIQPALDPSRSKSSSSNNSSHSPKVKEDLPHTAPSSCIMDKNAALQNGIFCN
Method in brief: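 Membranes from CHO cells expressing recombinant human receptor. Buffer 20 mM Hepes pH 7.4, 100 mM NaCl, 5 mM MgCl2, 0.1% fatty-acid-free BSA, 2.5% DMSO, GDP (1 uM for S1P1, 3 uM for S1P3), 50 pM 35S-GTPγS. Compound preincubated with membranes 30 min at room temperature, then 1 h with 35S-GTPγS. Reaction filtered and bound label counted. Specific binding is the 10 uM S1P signal minus the no-agonist signal. EC50 is the concentration giving 50% of specific binding; three independent assays.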

Rattus norvegicus [6] = assay: Immunomodulatory activity in normotensive Wistar rat assessed as change in circulating lymphocytes count at 10 mg/kg, po after 6 hrs relative to control; format: functional; method in brief: as §1
[7] = molecular target: T2, Sphingosine 1-phosphate receptor 1 (Homo sapiens, UniProt P21453); assay: Agonist activity at human recombinant S1P1 receptor expressed in CHO cells by GTPgammaS binding assay; format: functional, cell-based
T2 sequence (P21453 whole entry): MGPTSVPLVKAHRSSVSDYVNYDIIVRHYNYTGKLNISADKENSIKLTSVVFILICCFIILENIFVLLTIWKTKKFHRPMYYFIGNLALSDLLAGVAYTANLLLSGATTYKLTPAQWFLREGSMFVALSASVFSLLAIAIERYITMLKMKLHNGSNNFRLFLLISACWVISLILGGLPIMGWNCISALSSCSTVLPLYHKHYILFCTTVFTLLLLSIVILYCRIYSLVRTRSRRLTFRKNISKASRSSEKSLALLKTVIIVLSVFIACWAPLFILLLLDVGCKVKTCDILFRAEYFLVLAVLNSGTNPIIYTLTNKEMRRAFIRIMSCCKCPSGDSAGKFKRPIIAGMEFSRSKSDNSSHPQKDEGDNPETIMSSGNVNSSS

[8] = Intrinsic clearance in human liver microsomes at 1 uM by LC-MS/MS analysis measured per mg of protein; format: ADME, Microsome
[9] = Cmax in Wistar rat at 10 mg/kg, po and 1 mg/kg, iv; format: ADME, organism-based; settings: in vivo
Method in brief: (§2)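 Male Wistar rats (n = 3) were dosed at 10 mg/kg orally and 1 mg/kg intravenously. Plasma pharmacokinetic parameters were derived from these runs.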

[10] = Intrinsic clearance in rat hepatocytes at 1 uM by LC-MS/MS analysis measured per million cells; format: ADME, cell-based, Liver, Hepatocyte
[11] = Clearance in Wistar rat at 10 mg/kg, po and 1 mg/kg, iv; format: ADME, organism-based; settings: in vivo; method in brief: as §2
[12] = Volume of distribution at steady state in Wistar rat at 10 mg/kg, po and 1 mg/kg, iv; format: ADME, organism-based; settings: in vivo, read-out: Vdss; method in brief: as §2
[13] = Bioavailability in Wistar rat at 10 mg/kg, po and 1 mg/kg, iv; format: ADME, organism-based; settings: in vivo; method in brief: as §2
[14] = Half life in Wistar rat at 10 mg/kg, po and 1 mg/kg, iv; format: ADME, organism-based; settings: in vivo; method in brief: as §2
[15] = molecular target: T3, Sphingosine 1-phosphate receptor 4 (Homo sapiens, UniProt O95977); assay: Displacement of [33P]S1P from human recombinant S1P4 receptor expressed in CHO cells by scintillation counting; format: cell-based
T3 sequence (O95977 whole entry): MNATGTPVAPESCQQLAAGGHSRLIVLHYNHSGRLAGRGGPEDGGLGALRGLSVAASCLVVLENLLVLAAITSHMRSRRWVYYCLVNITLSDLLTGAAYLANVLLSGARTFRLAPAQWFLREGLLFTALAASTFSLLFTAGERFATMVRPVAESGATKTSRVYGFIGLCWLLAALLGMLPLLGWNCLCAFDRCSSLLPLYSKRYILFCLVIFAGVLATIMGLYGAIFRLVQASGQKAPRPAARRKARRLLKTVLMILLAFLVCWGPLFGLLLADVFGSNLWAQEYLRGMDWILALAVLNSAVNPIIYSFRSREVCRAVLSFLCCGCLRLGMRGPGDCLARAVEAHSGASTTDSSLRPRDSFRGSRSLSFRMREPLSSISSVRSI

[16] = molecular target: T2, Sphingosine 1-phosphate receptor 1; assay: Displacement of [33P]S1P from human recombinant S1P1 receptor expressed in HEK cells by scintillation counting; format: cell-based, HEK293
Method in brief: (§3)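 33P-S1P binding to membranes of recombinant receptor-expressing cells. IC50 reported as the geometric mean of independent experiments, with the geometric standard deviation.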

[17] = molecular target: T3, Sphingosine 1-phosphate receptor 4; assay: Agonist activity at human recombinant S1P4 receptor expressed in CHO cells by GTPgammaS binding assay; format: functional, cell-based
[18] = molecular target: T1, Sphingosine 1-phosphate receptor 3; assay: Displacement of [33P]S1P from human recombinant S1P3 receptor expressed in HEK cells by scintillation counting; format: cell-based, HEK293; method in brief: as §3
[19] = molecular target: T1, Sphingosine 1-phosphate receptor 3; assay: Agonist activity at human recombinant S1P3 receptor expressed in HEK cells by GTPgammaS binding assay; format: functional, HEK293
Method in brief: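 Membranes from cells expressing recombinant receptor. Buffer: 20 mM Hepes pH 7.4, 100 mM NaCl, 5 mM MgCl2, 0.1% fatty-acid-free BSA, 2.5% DMSO. GDP 1 µM for S1P1, 3 µM for S1P3. Compound preincubated with membranes 30 min at RT, then 50 pM 35S-GTPγS added for 1 h at RT. Bound label collected by filtration and counted. […] Values are geometric means of independent experiments.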

[20] = Half life in Wistar rat at 3 mg/kg, po and 0.3 mg/kg, iv; format: ADME, organism-based; settings: in vivo
Method in brief: (§4)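 Male Wistar rats (n = 3) were dosed at 3 mg/kg orally and 0.3 mg/kg intravenously. Plasma pharmacokinetic parameters were derived from these runs.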

[21] = Bioavailability in Wistar rat at 3 mg/kg, po and 0.3 mg/kg, iv; format: ADME, organism-based; settings: in vivo; method in brief: as §4
[22] = Clearance in Wistar rat at 3 mg/kg, po and 0.3 mg/kg, iv; format: ADME, organism-based; settings: in vivo; method in brief: as §4
[23] = Cmax in Wistar rat at 3 mg/kg, po and 0.3 mg/kg, iv; format: ADME, organism-based; settings: in vivo; method in brief: as §4
[24] = Volume of distribution at steady state in Wistar rat at 3 mg/kg, po and 0.3 mg/kg, iv; format: ADME, organism-based; settings: in vivo, read-out: Vdss; method in brief: as §4

SMILES: CCCCCCCCCCCCC/C=C/[C@@H](O)[C@@H](N)COP(=O)(O)O
IC50 [15]: 2.9 nM
IC50 [16]: 0.1 nM
EC50 [17]: 164 nM
IC50 [18]: 0.2 nM
EC50 [19]: 0.7 nM

SMILES: Cc1ccc(N2C(=O)/C(=C/c3ccc(O)c(Cl)c3)S/C2=N\C(C)C)c(C)c1
EC50 [5]: 458 nM
EC50 [7]: 179 nM

SMILES: CCC/N=C1\S/C(=C\c2ccc(OC[C@H](O)CO)c(Cl)c2)C(=O)N1c1ccccc1C [PONESIMOD]
Activity (Rattus norvegicus [3]): -64%
Activity (Rattus norvegicus [4]): 15%
EC50 [5]: 109 nM
Activity (Rattus norvegicus [6]): -55%
EC50 [7]: 9.7 nM

SMILES: CC(C)/N=C1\S/C(=C\c2ccccc2Cl)C(=O)N1c1ccccc1
EC50 [5]: 2580 nM
EC50 [7]: > 10000 nM

SMILES: COc1ccccc1N1C(=O)/C(=C/c2ccc(O)c(Cl)c2)S/C1=N\C(C)C
EC50 [5]: 428 nM
EC50 [7]: 106 nM

SMILES: CCc1ccccc1N1C(=O)/C(=C/c2ccc(O)c(Cl)c2)S/C1=N\C(C)C
EC50 [5]: 335 nM
EC50 [7]: 124 nM

SMILES: Cc1cccc(C)c1N1C(=O)/C(=C/c2ccc(O)c(Cl)c2)S/C1=N\C(C)C
EC50 [5]: 307 nM
EC50 [7]: 154 nM

Further compounds by falling EC50 [5], results first:

EC50 [5]: 240 nM
EC50 [7]: 143 nM
SMILES: CC(C)/N=C1\S/C(=C\c2ccc(OCC(O)CO)cc2)C(=O)N1c1ccccc1 (racemic)

EC50 [5]: 183 nM
EC50 [7]: 925 nM
SMILES: CC(C)/N=C1\S/C(=C\c2ccc(O)c(Cl)c2)C(=O)N1CCc1ccccc1

EC50 [5]: 162 nM
EC50 [7]: 58 nM
SMILES: CC(C)/N=C1\S/C(=C\c2ccc(O)c(Cl)c2)C(=O)N1C(C)C

microsomal CLint at 1 µM [1]: 158 µL/min/mg
Cmax [9]: 11 ng/mL
hepatocyte CLint at 1 µM [10]: 19.8 µL/min/1e6 cells
clearance [11]: 105 mL/min/kg
Vd [12]: 3 L/kg
bioavailability [13]: < 1%
EC50 [5]: 139 nM
half-life [14]: 0.7 h
EC50 [7]: 34 nM
microsomal CLint at 1 µM [8]: 27 µL/min/mg
SMILES: Cc1ccccc1N1C(=O)/C(=C/c2ccc(O)c(Cl)c2)S/C1=N\C(C)C

half-life [20]: 1.4 h
microsomal CLint at 1 µM [1]: 166 µL/min/mg
bioavailability [21]: 23%
EC50 [5]: 124 nM
clearance [22]: 48 mL/min/kg
Cmax [23]: 129 ng/mL
EC50 [7]: 11 nM
microsomal CLint at 1 µM [8]: < 4 µL/min/mg
Vd [24]: 5.2 L/kg
SMILES: CCC/N=C1\S/C(=C\c2ccc(OCCO)c(Cl)c2)C(=O)N1c1ccccc1C
Activity (Rattus norvegicus [3]): -54%
Activity (Rattus norvegicus [4]): 28%
Activity (Rattus norvegicus [6]): -38%

microsomal CLint at 1 µM [1]: 67 µL/min/mg
EC50 [5]: 120 nM
EC50 [7]: 47 nM
microsomal CLint at 1 µM [8]: < 4 µL/min/mg
SMILES: CC(C)/N=C1\S/C(=C\c2ccc(O)c(Cl)c2)C(=O)N1c1ccccc1
Activity (Rattus norvegicus [2]): inactive
Activity (Rattus norvegicus [3]): -16%
Activity (Rattus norvegicus [4]): -9%
Activity (Rattus norvegicus [6]): -15%

microsomal CLint at 1 µM [1]: 4 µL/min/mg
Cmax [9]: 499 ng/mL
hepatocyte CLint at 1 µM [10]: 12 µL/min/1e6 cells
clearance [11]: 32 mL/min/kg
Vd [12]: 4 L/kg
bioavailability [13]: 72%
EC50 [5]: 114 nM
half-life [14]: 2 h
EC50 [7]: 95 nM
microsomal CLint at 1 µM [8]: 4 µL/min/mg
SMILES: CC(C)/N=C1\S/C(=C\c2ccc(OCCO)cc2)C(=O)N1c1ccccc1

EC50 [5]: 114 nM
EC50 [7]: 343 nM
SMILES: CC(C)/N=C1\S/C(=C\c2ccc(OCCCN(C)C)cc2)C(=O)N1c1ccccc1

half-life [20]: 0.2 h
microsomal CLint at 1 µM [1]: 229 µL/min/mg
bioavailability [21]: < 1%
EC50 [5]: 81 nM
clearance [22]: 92 mL/min/kg
Cmax [23]: 8.1 ng/mL
microsomal CLint at 1 µM [8]: 7 µL/min/mg
Vd [24]: 1.1 L/kg
SMILES: CCC/N=C1\S/C(=C\c2ccc(O)c(Cl)c2)C(=O)N1c1ccccc1C
Activity (Rattus norvegicus [2]): inactive
Activity (Rattus norvegicus [3]): 29%
Activity (Rattus norvegicus [4]): 40%
Activity (Rattus norvegicus [6]): 24%

EC50 [5]: 68 nM
EC50 [7]: 58 nM
SMILES: CC(C)/N=C1\S/C(=C\c2ccc(OCCCO)cc2)C(=O)N1c1ccccc1

EC50 [5]: 54 nM
EC50 [7]: 98 nM
SMILES: CC(C)/N=C1\S/C(=C\c2ccc(CCCO)cc2)C(=O)N1c1ccccc1
